Source: ChEMBL document CHEMBL2046302, “Fused tricyclic indoles as S1P₁ agonists with robust efficacy in animal models of autoimmune disease” (Bioorg Med Chem Lett, 2012)
pEC50, pIC50: −log10 of the molar value. Calls of active or inactive are those of the source. No cut-off for these calls is given here.

Columns and labels:
[1] = molecular target: T1, Sphingosine 1-phosphate receptor 1 (Homo sapiens, UniProt P21453); assay: Agonist activity against human S1P1 assessed as accumulation of cAMP by HTRF assay; type: functional
T1 sequence (P21453 whole entry): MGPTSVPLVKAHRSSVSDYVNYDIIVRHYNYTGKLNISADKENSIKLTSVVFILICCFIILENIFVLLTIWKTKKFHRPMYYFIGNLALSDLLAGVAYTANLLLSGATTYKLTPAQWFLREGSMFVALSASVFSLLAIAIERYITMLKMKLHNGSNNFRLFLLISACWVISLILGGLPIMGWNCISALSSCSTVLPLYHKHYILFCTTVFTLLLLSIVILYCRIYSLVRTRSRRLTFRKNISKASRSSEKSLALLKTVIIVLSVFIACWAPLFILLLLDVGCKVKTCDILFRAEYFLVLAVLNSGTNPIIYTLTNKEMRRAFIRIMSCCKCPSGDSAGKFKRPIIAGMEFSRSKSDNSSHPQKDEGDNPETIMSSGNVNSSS
Outline: (§1)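 Agonist EC50 was read from a cAMP HTRF assay run on human, rat and mouse S1P1. Response was scaled against S1P, and values are the mean of three or more replicates.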

Mus musculus [2] = assay: Immunosuppressant activity in BALB/c mouse assessed as reduction in circulating lymphocyte at 6 mg/kg, po measured after 5 hrs; type: functional, organism-based; set-up: dose 6 mg/kg
Outline: (§2)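 BALB/c mice were dosed orally as a suspension in 0.5% methyl cellulose, at 6 mg/kg or 1.0 mg/kg. Circulating lymphocytes were followed over time, with readings at 5 h and 24 h.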

Mus musculus [3] = assay: Immunosuppressant activity in BALB/c mouse assessed as reduction in circulating lymphocyte at 6 mg/kg, po measured up to 24 hrs; type: functional, organism-based; set-up: dose 6 mg/kg; outline: as §2
Mus musculus [4] = assay: Immunosuppressant activity in BALB/c mouse assessed as reduction in circulating lymphocyte at 1 mg/kg, po measured at 5 hrs; type: functional, organism-based; set-up: dose 1 mg/kg; outline: as §2
Mus musculus [5] = assay: Immunosuppressant activity in BALB/c mouse assessed as reduction in circulating lymphocyte at 1 mg/kg, po measured at 24 hrs; type: functional, organism-based; set-up: dose 1 mg/kg; outline: as §2
Mus musculus [6] = assay: Immunosuppressant activity in autoimmune encephalomyelitis C57B1/6 mouse model assessed as reduction in disease score at 10 mg/kg, po qd administered on day 3 post challenge; type: functional, organism-based; set-up: dose 10 mg/kg
Outline: (§3)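 Oral dosing once daily in 0.5% methylcellulose began on day 3. Signs of disease were monitored daily and graded on a 1–5 scale, from limp tail or hind-limb weakness (1) to death (5).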

Mus musculus [7] = assay: Reduction T-cell mediated beta-cell destruction in cyclophosphamide-induced non-obese type 1 diabetes mouse model assessed as normalization of blood glucose at 1 mg/kg, po qd for 25 days; type: functional, organism-based; set-up: dose 1 mg/kg
Outline: (§4)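 NOD mice were given cyclophosphamide i.p. on days 0 and 14 to accelerate diabetes onset. Oral dosing once daily in 0.5% methyl cellulose ran from day 0 to day 25. Animals with non-fasting blood glucose >250 mg/dL were scored diabetic.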

Mus musculus [8] = assay: Reduction T-cell mediated beta-cell destruction in cyclophosphamide-induced non-obese type 1 diabetes mouse model assessed as normalization of blood glucose at 3 to 10 mg/kg, po qd for 25 days; type: functional, organism-based; outline: as §4
Rattus norvegicus [9] = assay: Immunosuppressant activity in collagen-induced Lewis rat arthritis model assessed as reduction in joint inflammation at 1 to 10 mg/kg, po qd; type: functional, organism-based
Mus musculus [10] = assay: Immunosuppressant activity in autoimmune encephalomyelitis C57B1/6 mouse model assessed as reduction in disease score at 1 mg/kg, po qd administered on day 3 post challenge; type: functional, organism-based; set-up: dose 1 mg/kg; outline: as §3
Rattus norvegicus [11] = assay: Immunosuppressant activity in collagen-induced Lewis rat arthritis model assessed as reduction in joint inflammation at 1 mg/kg, po qd; type: functional, organism-based; set-up: dose 1 mg/kg
Rattus norvegicus [12] = assay: Toxicity in telemeterized Charles-River Sprague-Dawley rat assessed as reduction in heart rate at 3 mg/kg, po measured over 20 hrs; type: organism-based; set-up: dose 3 mg/kg, route oral; conditions: in vivo
Outline: (§5)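 Telemeterized Charles River Sprague–Dawley rats received 3 or 30 mg/kg orally as a suspension in 0.5% methyl cellulose, with vehicle-treated and positive-control groups. Heart rate was recorded hourly over 20 h.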

Mus musculus [13] = assay: Immunosuppressant activity in BALB/c mouse assessed as reduction in circulating lymphocyte at 30 mg/kg, po measured at 24 hrs; type: functional, organism-based; set-up: dose 30 mg/kg
[14] = molecular target: Sphingosine 1-phosphate receptor 2 (Homo sapiens, UniProt O95136); assay: Agonist activity against human S1P2 by beta arrestin recruitment assay; type: functional
Chain of Sphingosine 1-phosphate receptor 2 (O95136 whole entry): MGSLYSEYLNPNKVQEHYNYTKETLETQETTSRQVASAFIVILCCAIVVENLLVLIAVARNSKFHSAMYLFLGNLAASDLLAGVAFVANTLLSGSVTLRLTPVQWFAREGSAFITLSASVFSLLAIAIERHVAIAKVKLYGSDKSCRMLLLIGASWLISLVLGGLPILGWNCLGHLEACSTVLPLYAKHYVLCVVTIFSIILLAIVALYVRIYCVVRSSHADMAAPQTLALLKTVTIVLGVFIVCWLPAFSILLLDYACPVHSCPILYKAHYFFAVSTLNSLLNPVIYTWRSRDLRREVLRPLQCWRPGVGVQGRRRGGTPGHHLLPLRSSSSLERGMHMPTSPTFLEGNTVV
Outline: (§6)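 Agonist EC50 at human S1P1 through S1P5 was measured by β-arrestin recruitment. Values are the mean of three or more replicates.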

[15] = molecular target: Sphingosine 1-phosphate receptor 1 (Rattus norvegicus, UniProt P48303); assay: Agonist activity against rat S1P1 assessed as accumulation of cAMP by HTRF assay; type: functional; outline: as §1
Chain of Sphingosine 1-phosphate receptor 1 (Rattus norvegicus, UniProt P48303) (P48303 whole entry): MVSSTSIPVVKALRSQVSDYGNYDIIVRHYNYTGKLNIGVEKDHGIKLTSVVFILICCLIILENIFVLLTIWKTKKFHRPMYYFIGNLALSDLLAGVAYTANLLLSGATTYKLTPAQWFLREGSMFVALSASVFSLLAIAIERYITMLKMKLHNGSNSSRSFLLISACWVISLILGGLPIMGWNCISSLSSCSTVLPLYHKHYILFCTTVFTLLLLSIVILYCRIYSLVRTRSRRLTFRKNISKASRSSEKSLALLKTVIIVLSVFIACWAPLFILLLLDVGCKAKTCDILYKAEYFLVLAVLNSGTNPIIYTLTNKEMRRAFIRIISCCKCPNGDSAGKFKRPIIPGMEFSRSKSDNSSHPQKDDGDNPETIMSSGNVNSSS

[16] = molecular target: Sphingosine 1-phosphate receptor 1 (Mus musculus, UniProt O08530); assay: Agonist activity against mouse S1P1 assessed as accumulation of cAMP by HTRF assay; type: functional; outline: as §1
Chain of Sphingosine 1-phosphate receptor 1 (Mus musculus, UniProt O08530) (O08530 whole entry): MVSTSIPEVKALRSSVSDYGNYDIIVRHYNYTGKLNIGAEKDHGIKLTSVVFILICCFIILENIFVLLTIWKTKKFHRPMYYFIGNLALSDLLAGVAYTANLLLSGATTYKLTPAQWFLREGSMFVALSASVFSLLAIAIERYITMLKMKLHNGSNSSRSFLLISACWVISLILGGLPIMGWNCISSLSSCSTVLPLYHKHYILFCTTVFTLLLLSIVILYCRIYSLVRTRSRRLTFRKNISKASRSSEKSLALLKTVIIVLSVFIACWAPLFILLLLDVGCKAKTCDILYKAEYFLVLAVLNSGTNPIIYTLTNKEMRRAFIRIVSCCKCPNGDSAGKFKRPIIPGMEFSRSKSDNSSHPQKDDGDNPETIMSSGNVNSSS

[17] = molecular target: T1, Sphingosine 1-phosphate receptor 1; assay: Agonist activity against human S1P1 by beta arrestin recruitment assay; type: functional; outline: as §6
[18] = molecular target: Sphingosine 1-phosphate receptor 3 (Homo sapiens, UniProt Q99500); assay: Agonist activity against human S1P3 by beta arrestin recruitment assay; type: functional; outline: as §6
Chain of Sphingosine 1-phosphate receptor 3 (Q99500 whole entry): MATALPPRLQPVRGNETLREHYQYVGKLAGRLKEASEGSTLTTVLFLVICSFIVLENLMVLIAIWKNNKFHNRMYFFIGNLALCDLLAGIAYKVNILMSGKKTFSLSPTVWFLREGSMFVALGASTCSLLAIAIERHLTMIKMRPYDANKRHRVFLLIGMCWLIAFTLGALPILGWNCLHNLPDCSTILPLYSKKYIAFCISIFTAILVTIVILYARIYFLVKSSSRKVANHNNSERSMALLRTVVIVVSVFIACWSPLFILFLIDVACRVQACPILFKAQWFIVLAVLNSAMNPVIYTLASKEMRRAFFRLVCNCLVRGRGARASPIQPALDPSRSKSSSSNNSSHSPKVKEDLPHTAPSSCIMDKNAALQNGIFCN

[19] = molecular target: T2, Sphingosine 1-phosphate receptor 4 (Homo sapiens, UniProt O95977); assay: Agonist activity against human S1P4 by beta arrestin recruitment assay; type: functional; outline: as §6
T2 sequence (O95977 whole entry): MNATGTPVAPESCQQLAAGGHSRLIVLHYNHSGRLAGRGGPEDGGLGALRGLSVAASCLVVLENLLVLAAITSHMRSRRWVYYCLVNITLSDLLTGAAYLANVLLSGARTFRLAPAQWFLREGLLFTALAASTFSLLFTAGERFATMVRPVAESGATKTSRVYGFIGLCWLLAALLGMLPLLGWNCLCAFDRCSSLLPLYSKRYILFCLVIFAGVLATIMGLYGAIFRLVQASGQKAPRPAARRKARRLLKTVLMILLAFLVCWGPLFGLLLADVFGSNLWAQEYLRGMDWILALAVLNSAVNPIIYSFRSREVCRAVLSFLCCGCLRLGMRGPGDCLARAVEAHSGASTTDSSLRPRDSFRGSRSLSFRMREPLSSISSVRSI

[20] = molecular target: Sphingosine 1-phosphate receptor 5 (Homo sapiens, UniProt Q9H228); assay: Agonist activity against human S1P5 by beta arrestin recruitment assay; type: functional; outline: as §6
Chain of Sphingosine 1-phosphate receptor 5 (Q9H228 whole entry): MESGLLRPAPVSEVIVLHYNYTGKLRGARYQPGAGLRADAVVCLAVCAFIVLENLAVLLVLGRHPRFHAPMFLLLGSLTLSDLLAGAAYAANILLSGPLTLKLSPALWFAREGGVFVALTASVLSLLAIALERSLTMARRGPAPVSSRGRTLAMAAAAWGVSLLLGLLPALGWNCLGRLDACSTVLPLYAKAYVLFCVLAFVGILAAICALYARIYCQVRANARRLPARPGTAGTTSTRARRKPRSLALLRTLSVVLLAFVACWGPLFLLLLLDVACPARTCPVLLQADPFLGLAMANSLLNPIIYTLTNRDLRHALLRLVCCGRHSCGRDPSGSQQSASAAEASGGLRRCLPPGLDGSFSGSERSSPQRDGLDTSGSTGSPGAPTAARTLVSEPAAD

[21] = Half life in rat liver microsome; type: ADME; conditions: liver microsomes
[22] = Half life in human liver microsome; type: ADME; conditions: liver microsomes
[23] = Clearance in Sprague-Dawley rat at 2 mg/kg, iv and 3 mg/kg, po; type: ADME, organism-based; conditions: in vivo
Outline: (§7)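 Male Sprague–Dawley rats received 2.0 mg/kg IV in 100% PEG400 and 3.0 mg/kg PO in 0.5% methyl cellulose. Clearance, Vss, terminal half-life, Cmax, AUClast and oral bioavailability were derived from plasma levels.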

[24] = Cmax in Sprague-Dawley rat in Sprague-Dawley rat at 2 mg/kg, iv and 3 mg/kg, po; type: ADME, organism-based; conditions: in vivo; outline: as §7
[25] = Volume of distribution at steady state in Sprague-Dawley rat at 2 mg/kg, iv and 3 mg/kg, po; type: ADME, organism-based; conditions: in vivo, read-out: Vdss; outline: as §7
[26] = Terminal half life in Sprague-Dawley rat at 2 mg/kg, iv and 3 mg/kg, po; type: ADME, organism-based; conditions: in vivo, read-out: beta t1/2 (converted); outline: as §7
[27] = AUClast in Sprague-Dawley rat in Sprague-Dawley rat at 2 mg/kg, iv and 3 mg/kg, po; type: ADME, organism-based; conditions: plasma; outline: as §7
[28] = Oral bioavailability in Sprague-Dawley rat at 3 mg/kg; type: ADME, organism-based; conditions: in vivo; outline: as §7
Cytochrome P450 3A4 = Cytochrome P450 3A4 (Homo sapiens, UniProt P08684); assay: Inhibition of CYP3A4; type: ADME
Cytochrome P450 2D6 = Cytochrome P450 2D6 (Homo sapiens, UniProt P10635); assay: Inhibition of CYP2D6; type: ADME
Chain of Cytochrome P450 2D6 (P10635 whole entry): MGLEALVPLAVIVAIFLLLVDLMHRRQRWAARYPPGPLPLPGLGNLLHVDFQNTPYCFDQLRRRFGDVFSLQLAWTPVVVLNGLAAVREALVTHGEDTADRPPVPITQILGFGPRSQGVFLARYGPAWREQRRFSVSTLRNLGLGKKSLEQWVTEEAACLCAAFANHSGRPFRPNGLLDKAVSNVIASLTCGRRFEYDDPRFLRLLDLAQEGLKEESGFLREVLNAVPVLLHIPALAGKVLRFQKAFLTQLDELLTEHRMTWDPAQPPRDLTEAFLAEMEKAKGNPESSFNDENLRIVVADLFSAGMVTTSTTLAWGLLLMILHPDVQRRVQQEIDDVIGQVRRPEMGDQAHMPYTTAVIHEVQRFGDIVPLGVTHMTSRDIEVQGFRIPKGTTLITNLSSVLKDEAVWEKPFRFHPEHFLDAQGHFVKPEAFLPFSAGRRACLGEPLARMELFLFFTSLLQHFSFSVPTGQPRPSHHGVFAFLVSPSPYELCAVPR

Cytochrome P450 2C9 = Cytochrome P450 2C9 (Homo sapiens, UniProt P11712); assay: Inhibition of CYP2C9; type: ADME
Chain of Cytochrome P450 2C9 (P11712 whole entry): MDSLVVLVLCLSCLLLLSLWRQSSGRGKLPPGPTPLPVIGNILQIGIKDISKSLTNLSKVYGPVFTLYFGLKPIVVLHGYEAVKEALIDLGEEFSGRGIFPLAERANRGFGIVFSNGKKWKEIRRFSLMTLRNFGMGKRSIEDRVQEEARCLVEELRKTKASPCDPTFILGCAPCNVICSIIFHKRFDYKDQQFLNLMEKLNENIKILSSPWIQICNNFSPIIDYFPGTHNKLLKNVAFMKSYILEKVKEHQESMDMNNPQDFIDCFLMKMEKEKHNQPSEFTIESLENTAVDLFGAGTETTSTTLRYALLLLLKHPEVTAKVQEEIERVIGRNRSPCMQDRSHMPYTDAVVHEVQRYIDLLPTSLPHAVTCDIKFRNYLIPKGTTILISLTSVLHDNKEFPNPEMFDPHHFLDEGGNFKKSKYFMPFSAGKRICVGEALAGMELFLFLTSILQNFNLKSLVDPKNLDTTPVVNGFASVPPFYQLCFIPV

Cytochrome P450 2C19 = Cytochrome P450 2C19 (Homo sapiens, UniProt P33261); assay: Inhibition of CYP2C19; type: ADME
Chain of Cytochrome P450 2C19 (P33261 whole entry): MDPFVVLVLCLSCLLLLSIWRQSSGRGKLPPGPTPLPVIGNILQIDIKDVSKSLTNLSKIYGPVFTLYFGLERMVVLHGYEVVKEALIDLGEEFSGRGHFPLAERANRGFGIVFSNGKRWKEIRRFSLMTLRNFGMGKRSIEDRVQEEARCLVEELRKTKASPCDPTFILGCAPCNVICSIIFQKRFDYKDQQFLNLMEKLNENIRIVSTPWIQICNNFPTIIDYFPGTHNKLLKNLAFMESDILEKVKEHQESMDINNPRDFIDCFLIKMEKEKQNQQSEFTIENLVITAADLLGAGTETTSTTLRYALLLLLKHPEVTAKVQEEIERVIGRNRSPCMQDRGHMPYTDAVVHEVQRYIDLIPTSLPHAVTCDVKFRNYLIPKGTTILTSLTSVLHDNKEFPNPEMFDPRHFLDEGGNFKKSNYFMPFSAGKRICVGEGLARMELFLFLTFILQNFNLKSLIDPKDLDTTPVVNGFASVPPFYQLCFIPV

Cytochrome P450 1A2 = molecular target: T3, Cytochrome P450 1A2 (Homo sapiens, UniProt P05177); assay: Inhibition of CYP1A2; type: ADME
T3 sequence (P05177 whole entry): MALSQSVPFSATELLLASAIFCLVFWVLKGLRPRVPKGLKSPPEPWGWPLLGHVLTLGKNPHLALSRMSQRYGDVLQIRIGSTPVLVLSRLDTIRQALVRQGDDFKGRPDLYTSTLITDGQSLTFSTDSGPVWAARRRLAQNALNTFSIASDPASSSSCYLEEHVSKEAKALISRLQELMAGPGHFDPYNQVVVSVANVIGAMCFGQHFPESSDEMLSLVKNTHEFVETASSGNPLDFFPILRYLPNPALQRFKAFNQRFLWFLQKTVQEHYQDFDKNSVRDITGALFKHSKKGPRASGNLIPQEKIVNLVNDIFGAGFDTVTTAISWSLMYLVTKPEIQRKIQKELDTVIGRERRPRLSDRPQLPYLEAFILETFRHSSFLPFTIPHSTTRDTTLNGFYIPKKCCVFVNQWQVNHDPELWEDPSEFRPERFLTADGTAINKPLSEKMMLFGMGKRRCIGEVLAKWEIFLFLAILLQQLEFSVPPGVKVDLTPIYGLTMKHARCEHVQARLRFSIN

[29] = molecular target: T4, Voltage-gated inwardly rectifying potassium channel KCNH2 (Homo sapiens, UniProt Q12809); assay: Inhibition of human ERG by astemizole assay
T4 sequence (Q12809 whole entry): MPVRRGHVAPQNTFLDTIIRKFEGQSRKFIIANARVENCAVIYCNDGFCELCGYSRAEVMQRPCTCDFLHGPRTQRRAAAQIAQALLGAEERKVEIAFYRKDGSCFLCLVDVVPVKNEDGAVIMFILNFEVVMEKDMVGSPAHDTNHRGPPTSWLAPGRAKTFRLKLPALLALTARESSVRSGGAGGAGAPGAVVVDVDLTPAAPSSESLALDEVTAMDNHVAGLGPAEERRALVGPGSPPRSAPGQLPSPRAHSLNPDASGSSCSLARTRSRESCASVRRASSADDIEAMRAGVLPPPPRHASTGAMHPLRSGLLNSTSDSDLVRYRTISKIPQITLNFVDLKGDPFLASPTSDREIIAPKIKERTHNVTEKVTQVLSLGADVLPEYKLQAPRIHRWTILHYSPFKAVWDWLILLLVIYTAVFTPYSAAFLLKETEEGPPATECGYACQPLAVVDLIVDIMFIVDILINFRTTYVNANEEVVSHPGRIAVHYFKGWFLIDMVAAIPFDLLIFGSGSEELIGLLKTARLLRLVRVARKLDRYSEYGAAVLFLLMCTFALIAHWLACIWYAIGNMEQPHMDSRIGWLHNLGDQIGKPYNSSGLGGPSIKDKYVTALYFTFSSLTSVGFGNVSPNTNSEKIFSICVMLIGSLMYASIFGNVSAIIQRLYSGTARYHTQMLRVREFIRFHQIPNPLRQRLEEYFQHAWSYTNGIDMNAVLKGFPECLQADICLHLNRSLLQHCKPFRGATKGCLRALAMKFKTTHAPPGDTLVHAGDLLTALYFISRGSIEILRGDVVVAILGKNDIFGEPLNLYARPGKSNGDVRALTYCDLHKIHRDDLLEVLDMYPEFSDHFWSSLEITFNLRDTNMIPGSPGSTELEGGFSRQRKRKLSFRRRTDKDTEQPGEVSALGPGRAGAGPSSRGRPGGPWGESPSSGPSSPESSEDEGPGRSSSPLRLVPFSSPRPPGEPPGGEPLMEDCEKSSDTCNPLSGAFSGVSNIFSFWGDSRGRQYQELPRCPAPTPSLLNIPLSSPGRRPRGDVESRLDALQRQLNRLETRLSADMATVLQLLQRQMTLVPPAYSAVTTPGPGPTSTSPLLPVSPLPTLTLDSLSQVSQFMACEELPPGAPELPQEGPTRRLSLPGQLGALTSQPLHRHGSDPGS

[30] = molecular target: T4, Voltage-gated inwardly rectifying potassium channel KCNH2; assay: Inhibition of human ERG by patch clamp assay
Salmonella typhimurium [31] = assay: Mutagenic activity against Salmonella typhimurium assessed as frame shift mutation by ames test; type: toxicity, organism-based; conditions: salmonella enterica subsp. enterica serovar typhimurium
Outline: (§8)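 Ames bacterial reverse mutation test on five strains, scored for frame-shift and base-pair substitution mutations.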

Salmonella typhimurium [32] = assay: Mutagenic activity against Salmonella typhimurium assessed as base pair mutation by ames test; type: toxicity, organism-based; conditions: salmonella enterica subsp. enterica serovar typhimurium; outline: as §8
Rattus norvegicus [33] = assay: Toxicity in telemeterized Charles-River Sprague-Dawley rat assessed as reduction in heart rate at 30 mg/kg, po measured over 20 hrs; type: organism-based; set-up: dose 30 mg/kg, route oral; conditions: in vivo; outline: as §5
Rattus norvegicus [34] = assay: Immunosuppressant activity in collagen-induced Lewis rat arthritis model assessed as reduction in joint inflammation at 0.075 mg/kg, po qd; type: functional, organism-based; set-up: dose 0.075 mg/kg

With `N#Cc1cc(OC(F)(F)F)cc(-c2nc(-c3ccc4[nH]c5c(c4c3)CCC5CC(=O)O)no2)c1` (racemic) the pEC50 [1] was 8.96.

For `N#Cc1cc(OC(F)(F)F)cc(-c2nc(-c3ccc4c(c3)cc3n4CCC3CC(=O)O)no2)c1` (single isomer, unassigned; enantiomer 2) [listing 1 of 2 here], the Activity (Mus musculus [2]) was “Active”, the Activity (Mus musculus [3]) was “Active” and the Activity (Mus musculus [4]) was “Active”. The Activity (Mus musculus [5]) was “inactive”, the Activity (Mus musculus [6]) was “Active” and the Activity (Mus musculus [7]) was “Active”. For the same compound, the Activity (Mus musculus [8]) was “Active” and the Activity (Rattus norvegicus [9]) was “Active”.

`CC(C)Oc1ccc(-c2nc(-c3ccc4c(c3)cc3n4CCC3CC(=O)O)no2)cc1C#N` (racemic) showed a pEC50 [1] of 9.21.

With `CCCCCCCCc1ccc(CCC(N)(CO)CO)cc1` [FINGOLIMOD] the Activity (Mus musculus [10]) was “Active”, the Activity (Rattus norvegicus [11]) was “Active” and the Activity (Rattus norvegicus [12]) was “Toxic”.

For `N#Cc1cc(OC(F)(F)F)cc(-c2nc(-c3ccc4[nH]c5c(c4c3)CCC5CC(=O)O)no2)c1` (single isomer, unassigned), the Activity (Mus musculus [2]) was “Active”, the Activity (Mus musculus [3]) was “Active” and the Activity (Mus musculus [13]) was “Active”.

For `COc1ccc(-c2nc(-c3ccc4[nH]c5c(c4c3)CCC5CC(=O)O)no2)cc1C#N` (racemic), the pEC50 [1] was 8.34.

With `N#Cc1cc(OC(F)(F)F)cc(-c2nc(-c3ccc4c(c3)cc3n4CCC3CC(=O)O)no2)c1` (single isomer, unassigned; enantiomer 2) [listing 2 of 2 here] the pEC50 [1] was 10.10, the pEC50 [14] was < 4.00 and the pEC50 [15] was 10.00. For the same compound, the pEC50 [16] was 9.28, the pEC50 [17] was 8.32 and the pEC50 [18] was < 4.00. The pEC50 [19] was < 4.00, the pEC50 [20] was 7.68 and the half-life [21] was > 1 h. For the same compound, the half-life [22] was > 1 h, the clearance [23] was 0.422 mL/min/kg and the Cmax [24] was 13300 ng/mL. The Vd [25] was 0.234 L/kg, the half-life [26] was 4.68 h and the AUC(0-t) [27] was 124 µg·h/mL. The bioavailability [28] was 100%, the pIC50 (Cytochrome P450 3A4) was < 4.52 and the pIC50 (Cytochrome P450 2D6) was < 4.52. The pIC50 (Cytochrome P450 2C9) was < 4.52, the pIC50 (Cytochrome P450 2C19) was < 4.52 and the pIC50 (Cytochrome P450 1A2) was < 4.52. For the same compound, the pIC50 [29] was < 4.52, the pIC50 [30] was < 3.40 and the Activity (Salmonella typhimurium [31]) was “Non-toxic”. For the same compound, the Activity (Salmonella typhimurium [32]) was “Non-toxic”, the Activity (Rattus norvegicus [12]) was “Non-toxic” and the Activity (Rattus norvegicus [33]) was “Non-toxic”.

With `CN(Cc1cnc2nc(N)nc(N)c2n1)c1ccc(C(=O)N[C@@H](CCC(=O)O)C(=O)O)cc1` the Activity (Rattus norvegicus [34]) was “Active”.

In the case of `N#Cc1cc(-c2nc(-c3ccc4[nH]c5c(c4c3)CCC5CC(=O)O)no2)ccc1OC(F)(F)F` (racemic), the pEC50 [1] was 8.49.

Compound `N#Cc1cc(OC(F)(F)F)cc(-c2nc(-c3ccc4c(c3)cc3n4CCC3CC(=O)O)no2)c1` (racemic) has a pEC50 [1] of 9.60.
